Hsp70 activator – Hsp70 transcriptional activators, primary screen, cell-based, HeLa, Hsp70 promoter luciferase, luminescence, 10 µM; HeLa Hsp70 promoter luciferase reporter; scaled: vehicle 0, proteasome-inhibitor control 100%; activation, % at 10 µM; actives 0.04% (n = 200,000);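 active = activation above the mean across all tested compounds plus 3 SD, cutoff set per campaign, cut at about 5.5% in these data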;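 note: 100% = MG132 at 30 µM as the positive control and 0% = DMSO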
CHOP inh – inhibitors of CHOP promoter induction, primary screen, cell-based, unfolded protein response, luciferase reporter; CHO-K1 CHOP-promoter luciferase, tunicamycin-induced, 15-18 h; inhibition, % at 10 µM; actives 3.8% (n = 220,000);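 active = compounds that reduced the stress-induced luciferase reporter signal by more than about 70% of percent inhibition, limit read from the data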;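 note: 0% = tunicamycin plus vehicle and 100% = wells without tunicamycin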
MDM2 E3 inh – MDM2-luciferase reporter signal enhancers, primary screen, MDM2 E3 ligase inhibitor project, cell-based, luminescence, 1536-well | cell-based MDM2 ubiquitination luciferase reporter, 2 h; 0 = plate control, 100 = twice control, blank-subtracted | E3 ubiquitin-protein ligase Mdm2 (Homo sapiens), Q00987 | actives 0.11% (n = 210,000) | signal enhancement, % at 5 µM;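 active = signal enhancement of 30% or more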;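 note: luminescence tracks abundance of the self-degrading MDM2-luciferase fusion protein; higher signal means inhibition of MDM2 E3 ligase activity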
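Assay system: stable mammalian line carrying autodegrading MDM2–luciferase fusion reporter; amount: 2000 cells seeded into each well; buffer or medium: DMEM; benchmarks: plate control and blank wells; signal: luciferase luminescence; timing: 2 h compound exposure at 37 °C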
S1P3 antagonist – S1P3 receptor antagonists, primary screen, cell-based; AID 485, 2006; actives 0.27% (n = 170,000); inhibition, % at 4.98 µM; CHO S1P3 NFAT-BLA reporter, FRET fluorescence, antagonist mode; Sphingosine 1-phosphate receptor 3 (Homo sapiens), Q99500;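 active = inhibition above the plate cutoff, the mean inhibition of test wells on that plate plus 3 SD, cut at about 28% in these data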;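 note: cells challenged with S1P at its EC80 of 0.8 µM; blue over green emission ratio from cleaved BLA substrate after 4 h stimulation; 0% = S1P-stimulated wells and 100% = unstimulated DMSO-only wells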
Target sequence (Q99500 whole entry, looked up): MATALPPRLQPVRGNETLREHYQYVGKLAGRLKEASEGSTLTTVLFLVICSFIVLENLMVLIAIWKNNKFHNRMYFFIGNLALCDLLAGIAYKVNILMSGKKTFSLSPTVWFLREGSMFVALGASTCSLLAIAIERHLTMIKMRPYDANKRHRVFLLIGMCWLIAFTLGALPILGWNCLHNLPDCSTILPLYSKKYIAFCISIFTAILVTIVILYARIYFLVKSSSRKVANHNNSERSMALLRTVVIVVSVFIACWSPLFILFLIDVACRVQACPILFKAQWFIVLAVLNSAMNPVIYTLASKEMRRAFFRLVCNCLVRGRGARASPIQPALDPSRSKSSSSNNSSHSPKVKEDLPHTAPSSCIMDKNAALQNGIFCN
CHOP confirm – retest of CHOP induction inhibitors, confirmation, cell-based; inhibition, % at 10 µM; shares compounds with CHOP inh; AID 504437, 2011; actives 45% (n = 2,100); CHO-CHOP promoter luciferase reporter, tunicamycin-induced, luminescence;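 active = mean of three repeat readings of reporter signal inhibition above a set limit, cut at about 70% in these data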;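 note: 0% = tunicamycin plus vehicle and 100% = wells lacking tunicamycin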
* hit, by the source's call; / = no result given. The list is not random: actives were taken first. Their share in the collection is about 4%.

SMILES | Hsp70 activator | CHOP inh | MDM2 E3 inh | S1P3 antagonist | CHOP confirm
Cc1ccc2c(C)c(C(=O)NCc3ccc(S(N)(=O)=O)cc3)oc2c1 | 0 | 20 | 5 | -19 | /
Cc1ccc(N=Nc2c(C)[nH]n(C(N)=S)c2=O)cc1C | 0 | -4 | -22 | -10 | /
CCOC(=O)CNC(=O)Cc1ccc(Cl)cc1 | / | 16 | -14 | -1 | /
CN(c1ccc([N+](=O)[O-])cc1C(=O)Nc1ccccc1)C1CCCCC1 | 0 | 14 | 4 | / | /
Clc1ccc(-n2ncc3c(NCc4ccc5c(c4)OCO5)ncnc32)cc1 | 0 | 104* | -12 | -42 | 39
CNC1=C([N+](=O)[O-])CC([N+](=O)[O-])=C(N2CCNCC2)N1C | 0 | -6 | -4 | -23 | /
CCCOc1ccccc1C1CC(=O)NC(C)=C1C(=O)OCC(C)C (configuration not stated) | 0 | 99* | -18 | -4 | 116*
CCC1CCCCN1C(=S)NC1CCCCC1 (configuration not stated) | 0 | -21 | -9 | -4 | /
Nc1nnc(SCC(=O)NN2C(=O)NC3(CCCCC3)C2=O)s1 | 0 | 7 | -11 | 2 | /
Cc1cc(=O)n2c(C(=O)Nc3ccc(C)c(C)c3)c(C(=O)Nc3ccccc3)sc2n1 | 0 | 97* | -3 | -11 | 26
CC1=NC(C#N)=C(C#N)NC(C)(C)C1 | 0 | 7 | -9 | -19 | /
COc1ccccc1CCNC(=O)c1cc(-c2ccncc2)nc2ccc(Br)cc12 | 0 | 104* | -26 | -11 | -74
CCOC(=O)c1c(-c2ccc(C)cc2)csc1NC1=NS(=O)(=O)c2ccccc21 | 0 | 101* | 2 | -6 | -20
Cc1nnc(SCc2ccc3c(c2)OCO3)s1 | 0 | 19 | -7 | / | /
COc1cc2c(cc1NC(=O)CN1CCN(S(=O)(=O)c3ccccc3F)CC1)oc1ccccc12 | 0 | -26 | -5 | / | /
CCOC(=O)c1c(NC(=O)Cc2cccs2)sc(C(=O)NC2CCCCC2)c1C | 0 | 106* | -4 | / | 74*
O=C(Oc1oc(-c2ccco2)nc1C=Nc1ccccc1)c1ccoc1 | 0 | 109* | 12 | / | -5
Cc1cc(C)n(-c2nc(Nc3ccccc3C)nc(-n3nc(C)cc3C)n2)n1 | 0 | 99* | -15 | / | 36
COc1ccc(-n2c(-c3cc(-c4ccccc4)sc3N)n[nH]c2=S)cc1 | / | 100* | 2 | 5 | 8
Cc1cccc(NCC(=O)N/N=C/c2ccc(Br)cc2)c1 | 0 | 68 | -7 | -12 | /
Cc1cc(C)cc(OC2CCCCC2NS(=O)(=O)c2ccccc2)c1 (configuration not stated) | 0 | 99* | 0 | -9 | 70*
CCSc1nnc(NC(=O)C2CC2c2ccccc2)s1 (configuration not stated) | 0 | 102* | 0 | -2 | -64
Cc1ccc(-n2c(C)cc(C3N=C(N)Nc4nc5ccccc5n43)c2C)c(C)c1 (configuration not stated) | 0 | 100* | -10 | -2 | 62
COc1ccc(N/N=C(\C=N\O)C(=O)c2ccc(OC)cc2)cc1 | 0 | / | -19 | / | 73*
CCS/C(N)=N/N=C/c1cc(C)ccc1O | 0 | -7 | -11 | / | /
SMILES | Hsp70 activator | CHOP inh | MDM2 E3 inh | S1P3 antagonist | CHOP confirm
O=C(Nc1nc2ccccc2s1)c1cnccn1 | 0 | 43 | -1 | / | /
Cc1ccc2sc(NC(=O)c3ccc(N4C(=O)CCC4=O)cc3)nc2c1C | 0 | 100* | / | -38 | -21
CC(C)(C)S(=O)c1cccs1 (configuration not stated) | 0 | -6 | -8 | / | /
O=c1/c(=C\c2cccc(O)c2)sc2nc(-c3ccccc3)c(-c3ccccc3)n12 | / | 99* | / | 4 | 21
CCc1ccc(-c2nc(CSCC(=O)NCc3ccco3)c(C)o2)cc1 | 0 | 102* | -13 | -10 | 135*
Cc1cc(O)c(NC(=S)NC(=O)c2ccc(-c3ccc(Cl)cc3)o2)cc1C | 0 | 105* | 4 | / | 113*
CC(C)[C@@H]1NC(=O)c2cc([N+](=O)[O-])cc(I)c2NCCCC[C@@H](C(=O)NC(CC(=O)O)C(N)=O)NC(=O)[C@H](CO)NC1=O (some centres not stated) | 0 | 15 | / | -11 | /
O/N=C/c1cc(Cl)ccc1OCc1cccc2ccccc12 | 0 | 113* | -9 | / | 31
COc1ccc(C(C)=O)cc1CN1C(=O)NC(CC(C)C)C1=O (configuration not stated) | 0 | 7 | 6 | 1 | /
Cc1cc(OCC(=O)NCc2ccncc2)ccc1Cl | 0 | 6 | -3 | -6 | /
CCc1ccc2c(c1)C1(NN=C(c3cccc4ccccc34)S1)C(=O)N2 (configuration not stated) | 0 | 104* | 13 | / | 63
O=C(C1CCN(S(=O)(=O)N2CCCCC2)CC1)N1CCCCC1 | 0 | 14 | -5 | -1 | /
S=C(Nc1ccc(Cl)cc1)NC1CCCCC1 | / | 13 | -9 | 6 | /
CCc1ccc2c(COC(=O)c3n[nH]c4ccccc34)cc(=O)oc2c1 | 0 | 100* | -5 | -12 | 18
Cc1ccc(NC(=O)CN2CCCCCC2)cc1Br | 0 | 7 | -22 | -8 | /
O=C(Nc1cccc(Cl)c1Cl)c1cc(S(=O)(=O)NCCc2ccccc2)ccc1F | 0 | 97* | -2 | -2 | 88*
O=c1[nH]c2cc3c(cc2cc1C(c1nnnn1Cc1ccccc1)N1CCN2CCCC2C1)OCCO3 (configuration not stated) | 0 | 0 | -9 | 2 | /
CC(C)(C)c1ccc(S(=O)(=O)NCC(=O)Nc2sc3c(c2C(N)=O)CCCC3)cc1 | 0 | 107* | -3 | / | 92*
Cc1ccc(C(=O)NCc2nnc(SCC(=O)Nc3sc4c(c3C#N)CCCC4)n2C)cc1 | 0 | 67 | -2 | -22 | /
Cc1cccc(NS(=O)(=O)c2ccc(C3CCCCC3)cc2)c1 | 0 | 107* | -12 | / | 132*

Screening results from PubChem.
